Test results taken from ChEMBL document CHEMBL2046306, “Synthesis of 6-substituted 9-methoxy-11H-indeno[1,2-c]quinoline-11-one derivatives as potential anticancer agents” (Bioorg Med Chem, 2012).
Activity calls are given as the source filed them. The calls are words filed in the database; no cut-off is given here.

Legend:
NCI-H460 [1] = assay: Cell cycle arrest in human NCI-H460 cells assessed as accumulation at S phase at 10 uM after 24 hrs by propidium iodide staining-based flow cytometric analysis (reference value: 14.3 +/- 1.9%); assay type: functional
A549 = assay: Growth inhibition of human A549 cells after 48 hrs by sulforhodamine B assay; assay type: functional, cell-based; settings: A549, 48 h
Method in brief: (§1)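 NCI 60-line screen. Cells grown in RPMI 1640 with 5% FBS and 2 mM L-glutamine, seeded at 5000–40,000 cells/well, preincubated 24 h at 37 °C. Five 10-fold dilutions added, highest well concentration 10E-4 M. Incubated 48 h in 5% CO₂ at 100% humidity. Sulforhodamine B read-out by optical density; GI50 taken from dose-response curves versus control.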

[2] = Growth inhibition of human Hs 578T cells after 48 hrs by sulforhodamine B assay; assay type: functional; method in brief: as §1
DU-145 = assay: Growth inhibition of human DU145 cells after 48 hrs by sulforhodamine B assay; assay type: functional; settings: DU-145, 48 h; method in brief: as §1
NCI-H460 [3] = assay: Induction of apoptosis in human NCI-H460 cells assessed as accumulation at sub-G1 phase at 5 uM after 24 hrs by propidium iodide staining-based flow cytometric analysis (reference value: 0.9 +/- 0.3%); assay type: functional
NCI-H460 [4] = assay: Growth inhibition of human NCI-H460 cells after 48 hrs by sulforhodamine B assay; assay type: functional; settings: NCI-H460, 48 h; method in brief: as §1
SR = assay: Growth inhibition of human SR cells after 48 hrs by sulforhodamine B assay; assay type: functional
Method in brief: (§2)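 NCI 60-line screen. Cells grown in RPMI 1640 with 5% FBS and 2 mM L-glutamine, seeded at 5000-40,000 cells/well and preincubated 24 h at 37 °C. Compounds added at five 10-fold dilutions, highest well concentration 10E-4 M. Exposure 48 h in 5% CO2 at 100% humidity. Endpoint is sulforhodamine B with optical density read-out. GI50 is the concentration giving 50% growth inhibition versus control.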

NCI-H460 [5] = assay: Cell cycle arrest in human NCI-H460 cells assessed as accumulation at G2/M phase at 1 uM after 24 hrs by propidium iodide staining-based flow cytometric analysis (reference value: 18.6 +/- 1.7%); assay type: functional
NCI-H460 [6] = assay: Cell cycle arrest in human NCI-H460 cells assessed as accumulation at G2/M phase at 5 uM after 24 hrs by propidium iodide staining-based flow cytometric analysis (reference value: 18.6 +/- 1.7%); assay type: functional
NCI-H460 [7] = assay: Induction of apoptosis in human NCI-H460 cells assessed as induction of caspase 8 activity after 24 hrs by Western blot analysis; assay type: functional, cell-based
Method in brief: (§3)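 Treated H460 cells washed in cold PBS and lysed 30 min on ice in Tris-HCl pH 7.5/NP-40 buffer with protease and phosphatase inhibitors. Lysate spun at 12,000g. Protein measured by Bradford; 20 µg resolved on 10% SDS-PAGE and transferred to PVDF. Blocked with 5% milk, then primary antibody 2 h and secondary 30 min. Detected by ECL for PARP, procaspase-3 and procaspase-8.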

NCI-H460 [8] = assay: Cell cycle arrest in human NCI-H460 cells assessed as accumulation at S phase at 5 uM after 24 hrs by propidium iodide staining-based flow cytometric analysis (reference value: 14.3 +/- 1.9%); assay type: functional
HCT-116 = assay: Growth inhibition of human HCT116 cells after 48 hrs by sulforhodamine B assay; assay type: functional; settings: HCT-116, 48 h; method in brief: as §1
NCI-H460 [9] = assay: Induction of apoptosis in human NCI-H460 cells assessed as accumulation at sub-G1 phase at 1 uM after 24 hrs by propidium iodide staining-based flow cytometric analysis (reference value: 0.9 +/- 0.3%); assay type: functional
NCI-H460 [10] = assay: Cell cycle arrest in human NCI-H460 cells assessed as accumulation at G1 phase at 1 uM after 24 hrs by propidium iodide staining-based flow cytometric analysis (reference value: 66.2 +/- 2.1%); assay type: functional
SK-MEL-5 = assay: Growth inhibition of human SK-MEL-5 cells after 48 hrs by sulforhodamine B assay; assay type: functional; settings: SK-MEL-5, 48 h; method in brief: as §2
NCI-H460 [11] = assay: Antiproliferative activity against human NCI-H460 cells assessed as growth at 100 uM after 48 hrs by alamar blue assay; assay type: functional; settings: NCI-H460, 48 h, read-out: Activity
Method in brief: (§4)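 Single-dose prescreen in a three-line NCI panel (NCI-H460, MCF7, SF-268). Cells were inoculated and preincubated on microtiter plates, then exposed to test agent at 100 μM for 48 h. Alamar blue end-point. Growth is expressed as percent of untreated control cells.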

CCRF-CEM = assay: Growth inhibition of human CCRF-CEM cells after 48 hrs by sulforhodamine B assay; assay type: functional; method in brief: as §1
NCI-H460 [12] = assay: Cell cycle arrest in human NCI-H460 cells assessed as accumulation at G1 phase at 10 uM after 24 hrs by propidium iodide staining-based flow cytometric analysis (reference value: 66.2 +/- 2.1%); assay type: functional
NCI-H460 [13] = assay: Induction of apoptosis in human NCI-H460 cells assessed as induction of caspase 3 activity after 24 hrs by Western blot analysis; assay type: functional, cell-based; method in brief: as §3
NCI-H460 [14] = assay: Cell cycle arrest in human NCI-H460 cells assessed as accumulation at S phase at 1 uM after 24 hrs by propidium iodide staining-based flow cytometric analysis (reference value: 14.3 +/- 1.9%); assay type: functional
NCI-H460 [15] = assay: Cell cycle arrest in human NCI-H460 cells assessed as accumulation at G1 phase at 5 uM after 24 hrs by propidium iodide staining-based flow cytometric analysis (reference value: 66.2 +/- 2.1%); assay type: functional
NCI-H460 [16] = assay: Induction of apoptosis in human NCI-H460 cells assessed as PARP cleavage after 24 hrs by Western blot analysis; assay type: functional, cell-based; method in brief: as §3
Nucleic Acid [17] = assay: Binding affinity to Escherichia coli pBR322 assessed as DNA unwinding at 1000 uM after 12 hrs by ethidium bromide staining-based agarose gel electrophoresis; assay type: nucleic-acid assay
Method in brief: (§5)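 Negatively supercoiled pBR322 plasmid (400 ng) incubated with the test compound in TE buffer, pH 8.0, for 12 h at room temperature. Loading buffer contained sarkosyl, bromophenol blue and glycerol. Samples run on 1% agarose at 6 V/cm for 2.5 h in TAE, pH 8.5. Ethidium bromide stain, imaged under UV; unwinding read as reduced mobility of form I DNA.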

SF-268 = assay: Antiproliferative activity against human SF268 cells assessed as growth at 100 uM after 48 hrs by alamar blue assay; assay type: functional; settings: SF-268, 48 h, read-out: Activity; method in brief: as §4
Nucleic Acid [18] = assay: Binding affinity to Escherichia coli pBR322 assessed as DNA unwinding at 10 to 100 uM after 12 hrs by ethidium bromide staining-based agarose gel electrophoresis; assay type: nucleic-acid assay; method in brief: as §5
NCI-H460 [19] = assay: Induction of apoptosis in human NCI-H460 cells assessed as cell shrinkage at 10 uM after 24 hrs by light microscopic analysis relative to control; assay type: functional, cell-based
Method in brief: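 H460 cells exposed to DMSO or compound (1.0-10.0 μM) for 24 h at 37 °C, then photographed under a light microscope for morphology.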

MCF7 = assay: Antiproliferative activity against human MCF7 cells assessed as growth at 100 uM after 48 hrs by alamar blue assay; assay type: functional; settings: MCF7, 48 h, read-out: Activity; method in brief: as §4
NCI-H460 [20] = assay: Induction of apoptosis in human NCI-H460 cells assessed as accumulation at sub-G1 phase at 10 uM after 24 hrs by propidium iodide staining-based flow cytometric analysis (reference value: 0.9 +/- 0.3%); assay type: functional
U-251 = assay: Growth inhibition of human U251 cells after 48 hrs by sulforhodamine B assay; assay type: functional; settings: U-251, 48 h; method in brief: as §2
IGROV-1 = assay: Growth inhibition of human IGROV1 cells after 48 hrs by sulforhodamine B assay; assay type: functional; settings: IGROV-1, 48 h; method in brief: as §1
NCI-H460 [21] = assay: Cell cycle arrest in human NCI-H460 cells assessed as accumulation at G2/M phase at 10 uM after 24 hrs by propidium iodide staining-based flow cytometric analysis (reference value: 18.6 +/- 1.7%); assay type: functional

- GI50 (A549): 1.86 µM
- GI50 (DU-145): 6.61 µM
- GI50 (NCI-H460 [4]): 1.33 µM
- GI50 (HCT-116): 1.26 µM
- GI50 (SK-MEL-5): 3.89 µM
- GI50 (CCRF-CEM): 3.39 µM
- Activity (Nucleic Acid [17]): inactive
- Activity (Nucleic Acid [18]): Active
- GI50 (U-251): 1.1 µM
Structure (SMILES): COc1ccc2c(c1)C(=O)c1c-2c(NCCCN(C)C)nc2ccccc12
- Activity (NCI-H460 [1]): 11.8%
- GI50 [2]: 3.72 µM
- Activity (NCI-H460 [3]): 8.2%
- GI50 (SR): 1.1 µM
- Activity (NCI-H460 [5]): 28.1%
- Activity (NCI-H460 [6]): 33.5%
- Activity (NCI-H460 [7]): Dose-dependent effect
- Activity (NCI-H460 [8]): 9.1%
- Activity (NCI-H460 [9]): 3.7%
- Activity (NCI-H460 [10]): 58.1%
- growth at 100 µM (NCI-H460 [11]): 0%
- Activity (NCI-H460 [12]): 41.4%
- Activity (NCI-H460 [13]): Dose-dependent effect
- Activity (NCI-H460 [14]): 10.1%
- Activity (NCI-H460 [15]): 49.2%
- Activity (NCI-H460 [16]): Dose-dependent effect
- growth at 100 µM (SF-268): 0%
- Activity (NCI-H460 [19]): Active
- growth at 100 µM (MCF7): 0%
- Activity (NCI-H460 [20]): 25.3%
- GI50 (IGROV-1): 6.92 µM
- Activity (NCI-H460 [21]): 21.5%
